From ChEMBL document CHEMBL1135577, “Synthesis and biological evaluation of structurally highly modified analogues of the antimitotic natural product curacin A” (J Med Chem, 2002) come the findings set out here.

One experiment deals with 2008. Briefly: Compound was tested for 50% growth inhibitory concentration by using human ovarian carcinoma cell lines (2008). The class given is functional. The essentials: (§1)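 Cultured human tumor cells were seeded at 500-2000 cells/well, allowed to attach for 48 h, then exposed continuously for 48 h to DMSO vehicle or agent at five concentrations (e.g., 50-0.08 μM, 10-0.016 μM or 1-0.0016 μM series), each in quadruplicate. A time-zero plate was included. Cell number was read by MTS/phenazine methanesulfonate at A490-A630. Values are means (N = 4 over 10 concentrations) ± SD.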

Experiment [1] has as its system A2780. Briefly: Compound was tested for Tubulin polymerization inhibition by using human ovarian carcinoma cell lines. The class given is functional. The essentials: (§2)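 Tubulin (10 μM final, 1 mg/mL) was preincubated with agent in DMSO (4% v/v final) and 0.8 M monosodium glutamate for 15 min at 30 °C, then cooled to 0 °C and GTP (0.4 mM final) added. Turbidity at 350 nm was followed for 20 min at 30 °C. […] Values are averages of two determinations.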

Experiment [2] relates to A2780. In words: Compound was tested for colchicine Binding Inhibition by using human ovarian carcinoma cell line (at 5 uM ). The class given is functional. The essentials: (§3)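 [3H]colchicine (5 μM) was incubated with 1 μM tubulin and agent (1-250 μM) or DMSO vehicle (5% v/v) at 30 °C for 15 min or 37 °C for 10 min, in 1 M monosodium glutamate, 0.1 M glucose-1-phosphate, 1 mM MgCl2, 1 mM GTP and 0.5 mg/mL BSA. Samples were filtered through DEAE-cellulose and counted by scintillation. Values are means (N = 9 over four concentrations) ± SD.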

The test system of another experiment is MDA-MB-231. In words: Compound was tested for 50% Growth Inhibitory concentration by using MDA-MB-231 cell lines. The class given is functional. To be noted: Homo sapiens. The essentials:
as §1

A further experiment deals with PC-3. Briefly: Compound was tested for 50% growth inhibitory concentration by using human prostate carcinoma cell lines (PC -3). The experiment is classed as functional. The essentials:
as §1

In the next experiment the target is Tubulin (Bos taurus). In words: Ability to inhibit the GTP/glutamate-induced polymerization of tubulin.
Experiment [3] concerns A2780. Briefly: Compound was tested for 50% Growth Inhibitory concentration by using A2780 cell lines. To be noted: Homo sapiens.
In experiment [4] the test system is A2780. In words: Compound was tested for colchicine binding inhibition by using human ovarian carcinoma cell line (at 5 uM ). The experiment is classed as functional. The essentials:
as §3

Experiment [5] concerns A2780. Briefly: Compound tested for colchicine Binding Inhibition by using human ovarian carcinoma cell line (at 5 uM ). The class given is functional. The essentials: as §3
In experiment [6] the test system is A2780. In words: Inhibition of tubulin polymerization in analogy of ca. The experiment is classed as functional, cell-based. The settings on record: Homo sapiens. The essentials: as §2
Experiment [7] can be described thus: Average growth inhibition activity in analogy of ca. The class given is functional. The essentials:
as §1

By GI50 is commonly meant the concentration that inhibits growth by half. Low values mean more potent growth inhibition, high ones less potent growth inhibition. What is called inhibition is the drop in the measured response relative to a control, in per cent. What is called IC50 is the concentration that gives 50% inhibition. A high value points to weaker potency in that assay.

Consider `COc1cc(/C=N\OC/C=C/C=C(\C)CCC(O)c2cccs2)cc(OC)c1OC` (centres undefined), for which the results for the 50% growth inhibitory concentration (GI50) in the experiment with 2008, with MDA-MB-231 and in the experiment on PC-3 were 0.24 µM, 0.12 µM and 0.25 µM, respectively. The TPI with A2780 [1] stood at 100%. This compound also displayed an inhibition at 5 µM with A2780 [2] of 48%. Also, on Tubulin (Bos taurus), the IC50 worked out at 0.17 µM.

`COC[C@H]1C[C@H]1C1=NC(COC/C=C(\C)CC/C=C(\C)CCC=C(C)C)CS1` (some centres undefined) came in with a GI50 in the experiment on A2780 [3] of over 25 µM.

Turning to `C=CC[C@@H](CC[C@@]1(C)C[C@@H]1[C@H]1C[C@@H]1CC/C=C\[C@@H]1COC([C@@H]2C[C@@H]2C)=N1)OC`, the GI50 with 2008 was 18 µM; in the experiment on MDA-MB-231 it was 18 µM; in the experiment with PC-3 it was 49 µM. Moreover, in the experiment with A2780 [1], the TPI stood at 59%. This compound also registered an inhibition at 5 µM in the experiment with A2780 [4] of under 10%.

`COc1cc(COCCC/C=C/C=C(\C)CCC(O)c2cccs2)cc(OC)c1OC` (centres undefined): the values for the GI50 with 2008, in the experiment on MDA-MB-231 and in the experiment on PC-3 were 15 µM, over 50 µM and 18 µM, respectively. Moreover, the TPI in the experiment with A2780 [1] was determined as 7%. In addition, the inhibition at 5 µM in the experiment with A2780 [5] was under 10%.

In turn, `COc1cc(/C=C\CC/C=C/C=C(\C)CCC(O)c2cc3ccccc3o2)cc(OC)c1OC` (centres undefined) registered an IC50 with A2780 [6] of 1 µM. In experiment [7], this compound came in with a GI50 of 0.25 µM.
